Active and inactive are the calls of the source. No cut-off for these calls is given here.
Legend:
Escherichia coli = test: Antimicrobial activity against wild-type Escherichia coli K12 by twofold serial dilution method; assay type: functional
Pseudomonas aeruginosa = test: Antimicrobial activity against Pseudomonas aeruginosa PA14 by twofold serial dilution method; assay type: functional
Candida albicans = test: Antimicrobial activity against Candida albicans F5 by twofold serial dilution method; assay type: functional
[1] = target: T1, Quinolone resistance protein NorA (Staphylococcus aureus) (UniProt P0A0J7); test: Inhibition of NorA efflux pump in Staphylococcus aureus K2361 mutant overexpressing NorA assessed as potentiation of berberine-induced antimicrobial activity at 48 uM by twofold serial dilution method
T1 sequence (whole entry): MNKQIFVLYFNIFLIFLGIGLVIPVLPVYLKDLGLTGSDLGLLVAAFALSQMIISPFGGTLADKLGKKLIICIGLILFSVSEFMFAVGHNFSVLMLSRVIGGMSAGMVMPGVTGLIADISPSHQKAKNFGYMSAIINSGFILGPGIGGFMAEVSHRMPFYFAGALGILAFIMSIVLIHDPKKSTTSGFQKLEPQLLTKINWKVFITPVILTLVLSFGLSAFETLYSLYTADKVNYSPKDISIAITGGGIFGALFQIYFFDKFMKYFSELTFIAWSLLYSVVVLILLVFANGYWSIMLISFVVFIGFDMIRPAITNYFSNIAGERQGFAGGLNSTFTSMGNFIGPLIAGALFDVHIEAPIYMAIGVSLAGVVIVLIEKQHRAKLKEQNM
Outline: (§1)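 Checkerboard assay in 96-well plates. Berberine is diluted 2-fold from 30 to 0.5 µg/mL (89-1.5 µM) across rows, and plant compound from 15 to 0.015 µg/mL across columns, with single-agent dilution series on each plate. Inoculum 5 × 10⁶ CFU/mL, 24 h at 37 °C, growth read at A600. Result is the fold reduction in berberine MIC.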

Staphylococcus aureus [2] = test: Inhibition of MDR protein in wild-type Staphylococcus aureus 8325-4 assessed as potentiation of antimicrobial activity of berberine after 18 hrs by twofold serial dilution method
Staphylococcus aureus [3] = test: Antimicrobial activity against wild-type Staphylococcus aureus 8325-4 by twofold serial dilution method; assay type: functional
Enterococcus faecalis = test: Antimicrobial activity against Enterococcus faecalis V583 by twofold serial dilution method; assay type: functional
Saccharomyces cerevisiae = test: Antimicrobial activity against Saccharomyces cerevisiae BY4742 by twofold serial dilution method; assay type: functional
[4] = target: T1, Quinolone resistance protein NorA (Staphylococcus aureus); test: Inhibition of NorA efflux pump in wild-type Staphylococcus aureus 8325-4 assessed as fold reduction of berberine MIC at 56 uM by twofold serial dilution method; outline: as §1
[5] = target: T1, Quinolone resistance protein NorA (Staphylococcus aureus); test: Inhibition of NorA efflux pump in Staphylococcus aureus K1758 mutant assessed as fold reduction of berberine MIC at 56 uM by twofold serial dilution method; outline: as §1
[6] = target: T1, Quinolone resistance protein NorA (Staphylococcus aureus); test: Inhibition of NorA efflux pump in Staphylococcus aureus K2361 mutant overexpressing NorA assessed as potentiation of berberine-induced antimicrobial activity at 56 uM by twofold serial dilution method; outline: as §1
[7] = target: T1, Quinolone resistance protein NorA (Staphylococcus aureus); test: Inhibition of NorA efflux pump in Staphylococcus aureus K1758 mutant assessed as fold reduction of berberine MIC at 48 uM by twofold serial dilution method; outline: as §1
[8] = target: T1, Quinolone resistance protein NorA (Staphylococcus aureus); test: Inhibition of NorA efflux pump in wild-type Staphylococcus aureus 8325-4 assessed as fold reduction of berberine MIC at 48 uM by twofold serial dilution method; outline: as §1
[9] = target: T1, Quinolone resistance protein NorA (Staphylococcus aureus); test: Inhibition of NorA efflux pump in wild-type Staphylococcus aureus 8325-4 assessed as fold reduction of berberine MIC at 42 uM by twofold serial dilution method; outline: as §1
[10] = target: T1, Quinolone resistance protein NorA (Staphylococcus aureus); test: Inhibition of NorA efflux pump in Staphylococcus aureus K2361 mutant overexpressing NorA assessed as potentiation of berberine-induced antimicrobial activity at 42 uM by twofold serial dilution method; outline: as §1
Staphylococcus aureus [11] = test: Antimicrobial activity against Staphylococcus aureus K2361 mutant overexpressing NorA; assay type: functional
Staphylococcus aureus [12] = test: Antimicrobial activity against wild-type Staphylococcus aureus 8325-4; assay type: functional
Outline: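 Wild-type S. aureus 8325-4 grown in Mueller-Hinton broth and inoculated at 10⁵ cells/mL. Test compound serially diluted 2-fold from 50 µg/mL ([…]). Incubated 18 h at 37 °C. Growth read as absorbance at 600 nm. Triplicate, following NCCLS recommendations.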

Staphylococcus aureus [13] = test: Antimicrobial activity against NorA knockout Staphylococcus aureus K1758 mutant; assay type: functional

| SMILES | MIC (Escherichia coli) | MIC (Pseudomonas aeruginosa) | MIC (Candida albicans) | Activity [1] | Activity (Staphylococcus aureus [2]) | MIC (Staphylococcus aureus [3]) | MIC (Enterococcus faecalis) | MIC (Saccharomyces cerevisiae) | fold change (FC) [4] | fold change (FC) [5] | Activity [6] | fold change (FC) [7] | fold change (FC) [8] | fold change (FC) [9] | Activity [10] | MIC (Staphylococcus aureus [11]) | MIC (Staphylococcus aureus [12]) | MIC (Staphylococcus aureus [13]) |
| --- | --- | --- | --- | --- | --- | --- | --- | --- | --- | --- | --- | --- | --- | --- | --- | --- | --- | --- |
| COc1ccc(-c2coc3cc(O)c(OC)cc3c2=O)c(O)c1 | > 140 µM | > 140 µM | > 140 µM | inactive | Active | > 140 µM | > 140 µM | > 140 µM |  |  |  |  |  |  |  |  |  |  |
| COc1ccc2c(c1)O[C@@H]1c3ccc(O)cc3OC[C@H]21 | > 140 µM | > 140 µM | > 140 µM |  | Active | > 140 µM | > 140 µM | > 140 µM | 4 | 4 | inactive |  |  |  |  |  |  |  |
| COc1cc(O)ccc1-c1oc2cc3c(cc2c1C=O)OCO3 [SPINOSAN A] | > 140 µM | > 140 µM | > 140 µM | inactive | Active | > 140 µM | > 140 µM | > 140 µM |  |  |  | 15 | 8 |  |  |  |  |  |
| COc1cc(OC(C)=O)ccc1-c1oc2cc3c(cc2c1C=O)OCO3 [SPINOSAN A ACETATE] | > 140 µM | > 140 µM | > 140 µM |  | Active | > 140 µM | > 140 µM | > 140 µM |  |  |  |  |  | 62 | Active |  |  |  |
| COc1ccc2c(C=O)c(-c3ccc(O)cc3OC)oc2c1 [SPINOSAN B] | > 140 µM | > 140 µM | > 140 µM |  | inactive | > 140 µM | > 140 µM | > 140 µM |  |  |  |  |  |  |  |  |  |  |
| COc1ccc2cc3[n+](cc2c1OC)CCc1cc2c(cc1-3)OCO2 [BERBERINE CHLORIDE] |  |  |  |  |  |  |  |  |  |  |  |  |  |  |  | > 1490 µM | 372 µM | 89 µM |
| COc1ccc2c(c1)O[C@@H]1c3ccc(OC)c(O)c3OC[C@H]21 | > 140 µM | > 140 µM | > 140 µM |  | inactive | > 140 µM | > 140 µM | > 140 µM |  |  |  |  |  |  |  |  |  |  |
